Reference: ChEMBL document CHEMBL1938335, “2-(4-Methylsulfonylaminophenyl) propanamide TRPV1 antagonists: Structure-activity relationships in the B and C-regions” (Bioorg Med Chem, 2012)

Legend:
[1] = target: T1, Transient receptor potential cation channel subfamily V member 1 (Rattus norvegicus, UniProt O35433); assay: Agonist activity at rat TRPV1 expressed in CHO cells by 45Ca2+ uptake assay; format: functional, cell-based
[2] = target: T1, Transient receptor potential cation channel subfamily V member 1; assay: Displacement of [3H]RTX from rat TRPV1 expressed in CHO cells; format: cell-based
Summary of the method: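 Competitive binding against [3H]RTX on rat TRPV1 heterologously expressed in CHO cells. Affinity reported as Ki (nM). Values are mean ± SEM from 3 or more experiments.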

[3] = target: T1, Transient receptor potential cation channel subfamily V member 1; assay: Antagonist activity at rat TRPV1 expressed in CHO cells by 45Ca2+ uptake assay

T1 sequence (O35433 whole entry): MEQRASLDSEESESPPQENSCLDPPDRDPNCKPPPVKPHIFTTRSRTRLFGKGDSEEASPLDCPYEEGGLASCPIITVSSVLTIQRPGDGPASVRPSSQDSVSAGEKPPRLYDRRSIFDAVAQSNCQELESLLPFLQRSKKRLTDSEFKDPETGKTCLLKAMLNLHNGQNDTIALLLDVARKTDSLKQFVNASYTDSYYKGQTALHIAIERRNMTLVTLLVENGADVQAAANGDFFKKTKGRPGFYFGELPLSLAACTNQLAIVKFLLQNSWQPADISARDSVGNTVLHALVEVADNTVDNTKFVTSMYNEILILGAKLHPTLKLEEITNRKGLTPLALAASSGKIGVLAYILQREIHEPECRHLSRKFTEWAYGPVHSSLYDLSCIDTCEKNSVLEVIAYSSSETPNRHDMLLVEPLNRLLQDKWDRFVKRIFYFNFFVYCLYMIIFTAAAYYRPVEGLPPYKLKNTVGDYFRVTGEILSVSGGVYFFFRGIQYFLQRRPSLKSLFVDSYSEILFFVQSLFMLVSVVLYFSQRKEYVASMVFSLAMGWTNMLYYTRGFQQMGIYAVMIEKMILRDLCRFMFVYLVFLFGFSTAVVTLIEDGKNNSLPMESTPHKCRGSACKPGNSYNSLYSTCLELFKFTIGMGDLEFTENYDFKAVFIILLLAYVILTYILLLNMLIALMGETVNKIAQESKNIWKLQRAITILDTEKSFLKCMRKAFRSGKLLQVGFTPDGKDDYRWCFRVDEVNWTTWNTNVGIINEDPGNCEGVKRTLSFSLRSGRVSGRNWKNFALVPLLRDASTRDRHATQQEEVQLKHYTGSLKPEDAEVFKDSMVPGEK

Compound | EC50 [1] | Ki ([2]; read-out: Ki) [nM] | Ki [3] [nM] | Ki ([2]; cho)
CC(C)(C)c1ccc(CNC(=O)C(C)(C)c2ccc(NS(C)(=O)=O)cc2)cc1 | Not Active | 430 | – | –
CC(C)(C)c1ccc(CNC(=O)C2(c3ccc(NS(C)(=O)=O)cc3)CC2)cc1 | Not Active | – | – | –
CC(C)(C)c1ccc(CNC(=O)C(C)(C)c2ccc(NS(C)(=O)=O)c(F)c2)cc1 | Not Active | – | – | –
COc1cc(C(C)(C)C(=O)NCc2ccc(C(C)(C)C)cc2)ccc1NS(C)(=O)=O | Not Active | 414 | 707 | –
CC(C)(C)c1ccc(CNC(=O)C2(c3ccc(NS(C)(=O)=O)c(F)c3)CC2)cc1 | Not Active | – | – | Not Active
COc1cc(C2(C(=O)NCc3ccc(C(C)(C)C)cc3)CC2)ccc1NS(C)(=O)=O | Not Active | – | – | –
CC(NC(=O)Cc1ccc(C(C)(C)C)cc1)c1ccc(NS(C)(=O)=O)c(F)c1 (centres undefined) | Not Active | 2100 | – | –
CC(NC(=O)CCc1ccc(C(C)(C)C)cc1)c1ccc(NS(C)(=O)=O)c(F)c1 (centres undefined) | Not Active | – | – | –
CC(NC(=O)/C=C/c1ccc(C(C)(C)C)cc1)c1ccc(NS(C)(=O)=O)c(F)c1 (centres undefined) | Not Active | – | – | –
CC(C(=O)NCc1ccc(Cl)cc1)c1ccc(NS(C)(=O)=O)c(F)c1 (centres undefined) | Not Active | – | – | –
CC(C(=O)NCc1ccc(Br)cc1)c1ccc(NS(C)(=O)=O)c(F)c1 (centres undefined) | Not Active | 412 | 250 | –
CC(C(=O)NCc1ccc(I)cc1)c1ccc(NS(C)(=O)=O)c(F)c1 (centres undefined) | Not Active | 502 | 107 | –
CC(C(=O)NCc1ccc(Cl)c(Cl)c1)c1ccc(NS(C)(=O)=O)c(F)c1 (centres undefined) | Not Active | – | – | –
CC(C(=O)NCc1ccc(C(F)(F)F)cc1)c1ccc(NS(C)(=O)=O)c(F)c1 (centres undefined) | Not Active | – | – | –
COc1ccc(CNC(=O)C(C)c2ccc(NS(C)(=O)=O)c(F)c2)cc1 (centres undefined) | Not Active | 7800 | 5350 | –
Cc1ccc(CNC(=O)C(C)c2ccc(NS(C)(=O)=O)c(F)c2)cc1 (centres undefined) | Not Active | 3100 | 930 | –
CC(C)c1ccc(CNC(=O)C(C)c2ccc(NS(C)(=O)=O)c(F)c2)cc1 (centres undefined) | Not Active | – | – | –
CC(C(=O)NCc1ccc(C2CC2)cc1)c1ccc(NS(C)(=O)=O)c(F)c1 (centres undefined) | Not Active | 411 | 55.5 | –
CC(C(=O)NCc1ccc(C2C=CCC2)cc1)c1ccc(NS(C)(=O)=O)c(F)c1 (centres undefined) | Not Active | 162 | 15 | –
CC(C(=O)NCc1ccc(C2CCCC2)cc1)c1ccc(NS(C)(=O)=O)c(F)c1 (centres undefined) | Not Active | 93 | 20.8 | –
CC(C(=O)NCc1ccc(C2CCCCC2)cc1)c1ccc(NS(C)(=O)=O)c(F)c1 (centres undefined) | Not Active | 138 | 43 | –
CC(C(=O)NCc1ccc(-c2ccccc2)cc1)c1ccc(NS(C)(=O)=O)c(F)c1 (centres undefined) | Not Active | – | – | –
CC(C(=O)NCc1ccc(C(C)(C)C)cc1Br)c1ccc(NS(C)(=O)=O)c(F)c1 (centres undefined) | Not Active | 47 | 12.7 | –

Compound | EC50 [1] | Ki ([2]; read-out: Ki) [nM] | Ki [3] [nM] | Ki ([2]; cho)
CC(C(=O)NCc1ccc(C(C)(C)C)cc1C#N)c1ccc(NS(C)(=O)=O)c(F)c1 (centres undefined) | Not Active | 44 | 40 | –
CC(C(=O)NC1CCCc2ccccc21)c1ccc(NS(C)(=O)=O)c(F)c1 (centres undefined) | Not Active | – | – | –
CC(C(=O)NCCc1ccc(C(C)(C)C)cc1)c1ccc(NS(C)(=O)=O)c(F)c1 (centres undefined) | Not Active | – | – | –
Cc1ccc(CCCNC(=O)[C@H](C)c2ccc(NS(C)(=O)=O)c(F)c2)cc1C | Not Active | – | – | –
Cc1ccc(CCCNC(=O)[C@@H](C)c2ccc(NS(C)(=O)=O)c(F)c2)cc1C | Not Active | 257 | – | –
Cc1ccc(/C=C/CNC(=O)C(C)c2ccc(NS(C)(=O)=O)c(F)c2)cc1C (centres undefined) | Not Active | – | – | –
CC(C(=O)NC/C=C/c1ccc(Cl)cc1)c1ccc(NS(C)(=O)=O)c(F)c1 (centres undefined) | Not Active | – | – | –
CC(C(=O)NOCc1ccccc1)c1ccc(NS(C)(=O)=O)c(F)c1 (centres undefined) | Not Active | – | – | –
CC(C(=O)NC(c1ccccc1)c1ccccc1)c1ccc(NS(C)(=O)=O)c(F)c1 (centres undefined) | Not Active | – | – | –
CC(C(=O)NCC(c1ccccc1)c1ccccc1)c1ccc(NS(C)(=O)=O)c(F)c1 (centres undefined) | Not Active | – | – | –
CC(C(=O)NCCC(c1ccccc1)c1ccccc1)c1ccc(NS(C)(=O)=O)c(F)c1 (centres undefined) | Not Active | 130 | – | –
CC(C(=O)NCC1CC1(c1ccccc1)c1ccccc1)c1ccc(NS(C)(=O)=O)c(F)c1 (centres undefined) | Not Active | 188 | 148 | –
CC(C(=O)NCCN(c1ccccc1)c1ccccc1)c1ccc(NS(C)(=O)=O)c(F)c1 (centres undefined) | Not Active | 115 | 47 | –
Cc1ccc(C(CCNC(=O)C(C)c2ccc(NS(C)(=O)=O)c(F)c2)c2ccc(C)cc2)cc1 (centres undefined) | Not Active | 96 | 32.1 | –
Cc1ccc(C(=CCNC(=O)C(C)c2ccc(NS(C)(=O)=O)c(F)c2)c2ccc(C)cc2)cc1 (centres undefined) | Not Active | 30.9 | – | –
CC(C(=O)NCCC(c1ccc(F)cc1)c1ccc(F)cc1)c1ccc(NS(C)(=O)=O)c(F)c1 (centres undefined) | Not Active | 79 | 24.8 | –
CC(C(=O)NCC=C(c1ccc(F)cc1)c1ccc(F)cc1)c1ccc(NS(C)(=O)=O)c(F)c1 (centres undefined) | Not Active | – | – | –
CC(C(=O)NCC=C(c1ccc(Cl)cc1)c1ccc(Cl)cc1)c1ccc(NS(C)(=O)=O)c(F)c1 (centres undefined) | Not Active | 29.6 | 24.5 | –
Cc1ccc(C(CCNC(=O)C(C)c2ccc(NS(C)(=O)=O)c(F)c2)c2ccc(F)cc2)cc1 (centres undefined) | Not Active | 121 | 31 | –
CC(C(=O)NCC=C1c2ccccc2CCc2ccccc21)c1ccc(NS(C)(=O)=O)c(F)c1 (centres undefined) | Not Active | – | – | –
CC(C(=O)NCC=C1c2ccccc2C=Cc2ccccc21)c1ccc(NS(C)(=O)=O)c(F)c1 (centres undefined) | Not Active | 117 | 163 | –
Cc1ccc(CCCNC(=O)C(C)c2ccc(NS(C)(=O)=O)c(F)c2)cc1C (racemic) | Not Active | 413 | 97 | –
